In ChEMBL document CHEMBL4715736, “Identification of anticancer agents based on the thieno[2,3-b]pyridine and 1H-pyrazole molecular scaffolds” (2016):

test system: COLO 205; experiment: Growth inhibition of human COLO 205 cells assessed as cell growth at 0.01 uM incubated for 48 hrs by sulforhodamine B assay relative to control; type: functional; conditions: read-out: Activity
Method in brief: (§1)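 NCI Developmental Therapeutics Program NCI60 panel. Compounds that were active in the 10 µM one-dose screen went on to dose–response testing. Growth at each concentration is expressed relative to untreated control (100%). GI50 (concentration giving 50% of maximal inhibition of proliferation) and TGI (concentration giving total growth inhibition) were derived from the curves.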

With `CCc1cccc(C)c1NC(=O)c1sc2nc3c(cc2c1N)C(=O)CCC3` as the compound, how does the growth at 0.01 µM read?
Its growth at 0.01 µM is 96%.

test system: Malme-3M; experiment: Growth inhibition of human Malme-3M cells assessed as cell growth at 0.01 uM incubated for 48 hrs by sulforhodamine B assay relative to control; type: functional; conditions: read-out: Activity

With `CCc1cccc(C)c1NC(=O)c1sc2nc3c(cc2c1N)C(=O)CCC3` as the compound, how does the growth at 0.01 µM read?
The growth at 0.01 µM was 96%.

test system: UACC-257; experiment: Growth inhibition of human UACC-257 cells assessed as cell growth at 0.01 uM incubated for 48 hrs by sulforhodamine B assay relative to control; type: functional; conditions: read-out: Activity

`CCc1cccc(C)c1NC(=O)c1sc2nc3c(cc2c1N)C(=O)CCC3` was tested. Which growth at 0.01 µM did it give?
Its growth at 0.01 µM is 93%.

test system: ACHN; experiment: Growth inhibition of human ACHN cells assessed as cell growth at 0.01 uM incubated for 48 hrs by sulforhodamine B assay relative to control; type: functional; conditions: read-out: Activity

How did the growth at 0.01 µM turn out when `CCc1cccc(C)c1NC(=O)c1sc2nc3c(cc2c1N)C(=O)CCC3` was run?
Its growth at 0.01 µM is 94%.

test system: RXF 393; experiment: Growth inhibition of human RXF 393 cells assessed as cell growth at 0.01 uM incubated for 48 hrs by sulforhodamine B assay relative to control; type: functional; conditions: read-out: Activity

How did the growth at 0.01 µM turn out when `CCc1cccc(C)c1NC(=O)c1sc2nc3c(cc2c1N)C(=O)CCC3` was run?
Its growth at 0.01 µM is 84%.

test system: MDA-MB-231; experiment: Growth inhibition of human MDA-MB-231 cells assessed as cell growth at 0.01 uM incubated for 48 hrs by sulforhodamine B assay relative to control; type: functional; conditions: read-out: Activity

With `CCc1cccc(C)c1NC(=O)c1sc2nc3c(cc2c1N)C(=O)CCC3` as the compound, how does the growth at 0.01 µM read?
Its growth at 0.01 µM is 97%.

test system: T47D; experiment: Growth inhibition of human T47D cells assessed as cell growth at 0.01 uM incubated for 48 hrs by sulforhodamine B assay relative to control; type: functional; conditions: read-out: Activity

`CCc1cccc(C)c1NC(=O)c1sc2nc3c(cc2c1N)C(=O)CCC3` was tested. Which growth at 0.01 µM did it give?
Its growth at 0.01 µM is 97%.

test system: K562; experiment: Growth inhibition of human K562 cells assessed as cell growth at 0.1 uM incubated for 48 hrs by sulforhodamine B assay relative to control; type: functional; conditions: read-out: Activity

For `CCc1cccc(C)c1NC(=O)c1sc2nc3c(cc2c1N)C(=O)CCC3`, which growth at 0.1 µM is on record?
The growth at 0.1 µM was 89%.

test system: HOP-62; experiment: Growth inhibition of human HOP-62 cells assessed as cell growth at 0.1 uM incubated for 48 hrs by sulforhodamine B assay relative to control; type: functional; conditions: read-out: Activity

Which growth at 0.1 µM does the source give for `CCc1cccc(C)c1NC(=O)c1sc2nc3c(cc2c1N)C(=O)CCC3` here?
Its growth at 0.1 µM is 92%.

test system: IGROV-1; experiment: Growth inhibition of human IGROV-1 cells assessed as cell growth at 0.1 uM incubated for 48 hrs by sulforhodamine B assay relative to control; type: functional; conditions: read-out: Activity

How did the growth at 0.1 µM turn out when `CCc1cccc(C)c1NC(=O)c1sc2nc3c(cc2c1N)C(=O)CCC3` was run?
Its growth at 0.1 µM is 104%.

test system: OVCAR-8; experiment: Growth inhibition of human OVCAR-8 cells assessed as cell growth at 0.1 uM incubated for 48 hrs by sulforhodamine B assay relative to control; type: functional; conditions: read-out: Activity

For `CCc1cccc(C)c1NC(=O)c1sc2nc3c(cc2c1N)C(=O)CCC3`, which growth at 0.1 µM is on record?
Its growth at 0.1 µM is 97%.

test system: RPMI-8226; experiment: Growth inhibition of human RPMI-8226 cells assessed as cell growth at 1 uM incubated for 48 hrs by sulforhodamine B assay relative to control; type: functional; conditions: read-out: Activity

For `CCc1cccc(C)c1NC(=O)c1sc2nc3c(cc2c1N)C(=O)CCC3`, which growth at 1 µM is on record?
The growth at 1 µM was 44%.

test system: HOP-62; experiment: Growth inhibition of human HOP-62 cells assessed as cell growth at 1 uM incubated for 48 hrs by sulforhodamine B assay relative to control; type: functional; conditions: read-out: Activity

With `CCc1cccc(C)c1NC(=O)c1sc2nc3c(cc2c1N)C(=O)CCC3` as the compound, how does the growth at 1 µM read?
Its growth at 1 µM is 52%.

test system: MDA-MB-435; experiment: Growth inhibition of human MDA-MB-435 cells assessed as cell growth at 1 uM incubated for 48 hrs by sulforhodamine B assay relative to control; type: functional; conditions: read-out: Activity

Which growth at 1 µM does the source give for `CCc1cccc(C)c1NC(=O)c1sc2nc3c(cc2c1N)C(=O)CCC3` here?
Its growth at 1 µM is -50%.

test system: UACC-257; experiment: Growth inhibition of human UACC-257 cells assessed as cell growth at 1 uM incubated for 48 hrs by sulforhodamine B assay relative to control; type: functional; conditions: read-out: Activity

How did the growth at 1 µM turn out when `CCc1cccc(C)c1NC(=O)c1sc2nc3c(cc2c1N)C(=O)CCC3` was run?
The growth at 1 µM was 54%.

test system: ACHN; experiment: Growth inhibition of human ACHN cells assessed as cell growth at 1 uM incubated for 48 hrs by sulforhodamine B assay relative to control; type: functional; conditions: read-out: Activity

How did the growth at 1 µM turn out when `CCc1cccc(C)c1NC(=O)c1sc2nc3c(cc2c1N)C(=O)CCC3` was run?
The growth at 1 µM was 44%.

test system: MDA-MB-468; experiment: Growth inhibition of human MDA-MB-468 cells assessed as cell growth at 1 uM incubated for 48 hrs by sulforhodamine B assay relative to control; type: functional; conditions: read-out: Activity

Which growth at 1 µM does the source give for `CCc1cccc(C)c1NC(=O)c1sc2nc3c(cc2c1N)C(=O)CCC3` here?
Its growth at 1 µM is -8%.

test system: NCI-H460; experiment: Growth inhibition of human NCI-H460 cells assessed as cell growth at 100 uM incubated for 48 hrs by sulforhodamine B assay relative to control; type: functional; conditions: read-out: Activity

`CCc1cccc(C)c1NC(=O)c1sc2nc3c(cc2c1N)C(=O)CCC3` was tested. Which growth at 100 µM did it give?
Its growth at 100 µM is -33%.

test system: COLO 205; experiment: Growth inhibition of human COLO 205 cells assessed as cell growth at 100 uM incubated for 48 hrs by sulforhodamine B assay relative to control; type: functional; conditions: read-out: Activity; method in brief: as §1

For `CCc1cccc(C)c1NC(=O)c1sc2nc3c(cc2c1N)C(=O)CCC3`, which growth at 100 µM is on record?
Its growth at 100 µM is -31%.

test system: LOX IMVI; experiment: Growth inhibition of human LOX IMVI cells assessed as cell growth at 100 uM incubated for 48 hrs by sulforhodamine B assay relative to control; type: functional; conditions: read-out: Activity

`CCc1cccc(C)c1NC(=O)c1sc2nc3c(cc2c1N)C(=O)CCC3` was tested. Which growth at 100 µM did it give?
Its growth at 100 µM is 8%.

test system: SK-MEL-28; experiment: Growth inhibition of human SK-MEL-28 cells assessed as cell growth at 100 uM incubated for 48 hrs by sulforhodamine B assay relative to control; type: functional; conditions: read-out: Activity

How did the growth at 100 µM turn out when `CCc1cccc(C)c1NC(=O)c1sc2nc3c(cc2c1N)C(=O)CCC3` was run?
The growth at 100 µM was 11%.

test system: IGROV-1; experiment: Growth inhibition of human IGROV-1 cells assessed as cell growth at 100 uM incubated for 48 hrs by sulforhodamine B assay relative to control; type: functional; conditions: read-out: Activity

`CCc1cccc(C)c1NC(=O)c1sc2nc3c(cc2c1N)C(=O)CCC3` was tested. Which growth at 100 µM did it give?
The growth at 100 µM was 8%.

test system: NCI/ADR-RES; experiment: Growth inhibition of human NCI/ADR-RES cells assessed as cell growth at 100 uM incubated for 48 hrs by sulforhodamine B assay relative to control; type: functional; conditions: read-out: Activity

For `CCc1cccc(C)c1NC(=O)c1sc2nc3c(cc2c1N)C(=O)CCC3`, which growth at 100 µM is on record?
Its growth at 100 µM is 1%.

test system: MOLT-4; experiment: Growth inhibition of human MOLT-4 cells incubated for 48 hrs by sulforhodamine B assay; type: functional; conditions: not given
Method in brief: (§2)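 NCI60 panel at the NCI Developmental Therapeutics Program. Only compounds active in the 10 µM screen went to dose-response testing. GI50, the concentration giving 50% of maximal inhibition of proliferation, and TGI, the concentration giving total growth inhibition, were derived from the dose-response curves.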

How did the GI50 turn out when `CCc1cccc(C)c1NC(=O)c1sc2nc3c(cc2c1N)C(=O)CCC3` was run?
The GI50 was 2.42 µM.

And the TGI?
The TGI was no less than 100 µM.

same assay, conditions: read-out: LC50 (the source's name)

With `CCc1cccc(C)c1NC(=O)c1sc2nc3c(cc2c1N)C(=O)CCC3` as the compound, how does the CC50 read?
The CC50 was greater than 100 µM.

test system: A549; experiment: Growth inhibition of human A549/ATCC cells incubated for 48 hrs by sulforhodamine B assay; type: functional; conditions: not given; method in brief: as §1

Which GI50 does the source give for `CCc1cccc(C)c1NC(=O)c1sc2nc3c(cc2c1N)C(=O)CCC3` here?
Its GI50 is 0.593 µM.

And the TGI?
Its TGI is greater than 100 µM.

same assay, conditions: read-out: LC50 (the source's name)

With `CCc1cccc(C)c1NC(=O)c1sc2nc3c(cc2c1N)C(=O)CCC3` as the compound, how does the CC50 read?
The CC50 was greater than 100 µM.

test system: NCI-H226; experiment: Growth inhibition of human NCI-H226 cells incubated for 48 hrs by sulforhodamine B assay; type: functional; conditions: not given; method in brief: as §2

`CCc1cccc(C)c1NC(=O)c1sc2nc3c(cc2c1N)C(=O)CCC3` was tested. Which GI50 did it give?
Its GI50 is 0.182 µM.

What about the TGI of the same compound?
The TGI was greater than 100 µM.

same assay, conditions: read-out: LC50 (the source's name)

With `CCc1cccc(C)c1NC(=O)c1sc2nc3c(cc2c1N)C(=O)CCC3` as the compound, how does the CC50 read?
Its CC50 is greater than 100 µM.

test system: UACC-62; experiment: Growth inhibition of human UACC-62 cells incubated for 48 hrs by sulforhodamine B assay; type: functional; conditions: not given
Method in brief: (§3)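 NCI DTP 60-line human tumour panel. Dose-response curves were run only for ligands active in the initial 10 µM screen. GI50 (concentration giving 50% of maximal inhibition of proliferation) and TGI (concentration giving total growth inhibition) were derived from these curves.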

How did the GI50 turn out when `CCc1cccc(C)c1NC(=O)c1sc2nc3c(cc2c1N)C(=O)CCC3` was run?
Its GI50 is 0.556 µM.

What about the LC50 of the same compound?
Its LC50 is greater than 100 µM.

And the TGI?
The TGI was greater than 100 µM.

test system: IGROV-1; experiment: Growth inhibition of human IGROV-1 cells incubated for 48 hrs by sulforhodamine B assay; type: functional; conditions: not given; method in brief: as §2

Which results are given for `CCc1cccc(C)c1NC(=O)c1sc2nc3c(cc2c1N)C(=O)CCC3`?
GI50: 0.111 µM; LC50: > 100 µM; TGI: > 100 µM

test system: OVCAR-4; experiment: Growth inhibition of human OVCAR-4 cells incubated for 48 hrs by sulforhodamine B assay; type: functional; conditions: not given; method in brief: as §3

What does the source list for `CCc1cccc(C)c1NC(=O)c1sc2nc3c(cc2c1N)C(=O)CCC3`?
GI50: 0.01 µM; TGI: > 100 µM

same assay, conditions: read-out: LC50 (the source's name)

How did the CC50 turn out when `CCc1cccc(C)c1NC(=O)c1sc2nc3c(cc2c1N)C(=O)CCC3` was run?
Its CC50 is greater than 100 µM.

test system: UO-31; experiment: Growth inhibition of human UO-31 cells incubated for 48 hrs by sulforhodamine B assay; type: functional; conditions: not given; method in brief: as §3

Which results are given for `CCc1cccc(C)c1NC(=O)c1sc2nc3c(cc2c1N)C(=O)CCC3`?
GI50: 0.0982 µM; TGI: ≥ 100 µM

same assay, conditions: read-out: LC50 (the source's name)

With `CCc1cccc(C)c1NC(=O)c1sc2nc3c(cc2c1N)C(=O)CCC3` as the compound, how does the CC50 read?
The CC50 was greater than 100 µM.
